For data set [1], the species on record is Homo sapiens. The data set is described as follows: Suppression of okadaic acid-induced inhibition of PP1/PP2A in human SHSY-5Y cells at 0.1 uM using pNPP as substrate assessed as remaining total phosphatase activity incubated for 30 mins by colorimetric assay (reference value: 68 +/- 2%). The data set is classed as cell-based. The method in brief: (§1)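 SH-SY5Y cells treated with compound at 0.1 μM plus okadaic acid 15 nM (24 h preincubation, then coincubation). Medium removed; assay buffer with pNPP (10 mM) added, 30 min at 37 °C in the dark, absorbance at 405 nm. For Ser/Thr activity, 1 mM orthovanadate added to the buffer. Expressed as % of untreated cells; at least four experiments.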

For data set [2], the species on record is Homo sapiens. Description: Suppression of okadaic acid-induced inhibition of PP1/PP2A in human SHSY-5Y cells at 0.1 uM using pNPP as substrate assessed as remaining Ser/Thr phosphatase activity incubated for 30 mins in presence of tyrosine phosphatase inhibitor sodium orthovanadate by colorimetric assay (reference value: 61 +/- 3%). The data set is classed as cell-based. In a few lines:
as §1

Data set [3] deals with SH-SY5Y. Description: Cytotoxicity against human SH-SY5Y cells assessed as reduction of cell viability at <10 uM incubated for 48 hrs by MTT assay. The data set is classed as cell-based. In a few lines:
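SH-SY5Y cells exposed to compounds for 48 h; viability read by MTT reduction (final 0.3 mg/mL, 2 h at 37 °C in the dark), formazan dissolved in DMSO, absorbance at 540 nm, expressed as % of untreated cells.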
(Formazan colour is commonly taken as a measure of viable cells.)

Data set [4] has as its system Cortical neurone. The data set is described as follows: Neuroprotective activity in rat cortical motor neurons assessed as reversal of veratridine-induced cytotoxicity at 0.1 uM incubated for 24 hrs followed by coincubation with veratridine for 24 hrs by MTT assay. The data set is classed as functional.
For data set [5], the system named is Voltage-gated calcium channel. Description: Inhibition of VGCC in human SHSY-5Y cells assessed as reduction of K+-evoked cytosolic ca2+ at 1 uM incubated for 10 mins prior to KCl addition by Fluo-4-AM probe-based fluorescence analysis. The data set is classed as cell-based. The method in brief:
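SH-SY5Y cells at confluence (48 h after seeding) loaded with 10 μM Fluo-4/AM plus 0.2% pluronic in Krebs–HEPES (pH 7.4) for 45 min at 37 °C, then washed. Compound at 1 μM for 10 min, then KCl 70 mM. Ex 485/em 520 nm; signal normalized to Fmax (Triton X-100) minus Fmin (MnCl2). At least six experiments versus K+ response without compound.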

In data set [6] the test system is Cortical neurone. The data set is described as follows: Cytotoxicity against rat cortical motor neurons assessed as reduction of cell viability at 1 uM incubated for 48 hrs by MTT assay. The data set is classed as cell-based. In a few lines: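 Rat cortical motor neurons in neurobasal medium with 2% B-27 on poly-D-lysine, grown 8−10 days to a dense network, then exposed to compound for 48 h. Viability read by MTT (0.3 mg/mL final, 30 min, 37 °C, dark), formazan dissolved in DMSO, absorbance 540 nm, expressed as % of untreated cells.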

The subject of data set [7] is SH-SY5Y. The data set is described as follows: Neuroprotective activity in human SH-SY5Y cells assessed as reversal of okadaic acid-induced cytotoxicity at 0.1 uM preincubated for 24 hrs followed by […] by MTT assay. The data set is classed as functional.

Take `Brc1ccc2c(c1)c(CN1CCCCC1)cn2CCCCN1CCCCC1`: the Activity in data set [1] is 73%; in data set [2], 70%; in data set [3] it was “Non-Toxic”; in data set [4] it was 0%; in data set [6], “Toxic”; in data set [7] it was 61%. The “inhibition (INH)” value in data set [5] stood at 19%.

For the origin of these results see ChEMBL document CHEMBL4477210, “Gramine Derivatives Targeting Ca(2+) Channels and Ser/Thr Phosphatases: A New Dual Strategy for the Treatment of Neurodegenerative Diseases” (J Med Chem, 2016).
